JNK3 inh: inhibitors of human JNK3 kinase. 60,000 compounds, 0.61% hits. P53779. purified JNK3 kinase activity, HTS. AID 746. inhibition, % at 8 µM; in the data active = inhibition above about 17%;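 also: 0% = DMSO and 100% = reference inhibitor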
Target sequence (P53779 whole entry, looked up): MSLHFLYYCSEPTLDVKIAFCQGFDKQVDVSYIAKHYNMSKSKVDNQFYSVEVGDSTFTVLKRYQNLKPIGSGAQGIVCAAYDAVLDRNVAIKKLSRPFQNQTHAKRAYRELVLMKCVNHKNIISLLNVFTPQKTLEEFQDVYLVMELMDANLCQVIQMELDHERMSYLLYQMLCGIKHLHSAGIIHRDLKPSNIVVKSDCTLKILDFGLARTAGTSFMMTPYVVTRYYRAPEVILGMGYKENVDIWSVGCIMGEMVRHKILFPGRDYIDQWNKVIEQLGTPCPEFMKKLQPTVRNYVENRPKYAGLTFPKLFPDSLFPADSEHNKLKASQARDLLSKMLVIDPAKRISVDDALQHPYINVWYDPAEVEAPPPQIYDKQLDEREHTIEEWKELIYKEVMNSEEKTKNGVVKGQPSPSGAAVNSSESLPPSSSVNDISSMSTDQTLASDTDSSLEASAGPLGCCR
MMP-13 inhibitor: inhibitors of human MMP13; 65,000 compounds, 0.07% hits; P45452; AID 570; MMP-13 fTHP FRET cleavage, Mca fluorescence; inhibition, % at 4 µM;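 active = inhibition above the mean of compound-free control plate wells plus 3 SD, cut at about 14% in these data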;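 also: 0% = DMSO wells and 100% = wells with reference MMP-13 inhibitor after basal subtraction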
PKA inh: inhibitors of human protein kinase A | inhibition, % at 6 µM | PKA Kemptide phosphorylation, Kinase-Glo ATP luminescence | P17612 | AID 524 | 65,000 compounds, 0.1% hits;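 active = inhibition above the screen-wide mean inhibition plus 3 SD, cut at about 21% in these data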
SF-1 act: activates the human nuclear receptor SF-1; Q13285; CHO-K1 Gal4-SF-1 LBD luciferase reporter; % increase over DMSO SF-1-specific signal; activation, % at 10 µM; 65,000 compounds, 1.9% hits;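 active = activation above the mean activation of all tested compounds plus 3 SD, cut at about 50% in these data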
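Assay system – CHO-K1 cells with Gal4–hSF-1 LBD chimera plus Gal4-driven luciferase · Quantity – 4,000 cells per well · Times – compound added 1 h post-seeding, 20 h exposure at 37 °C, 5% CO2 · Measured by – luciferase light emission · Benchmarks – DMSO and mock-transfected background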
RORa activator: activates the human nuclear receptor RORA; 65,000 compounds, 1.5% hits; P35398; AID 560; CHO-K1 Gal4-RORA LBD luciferase reporter, luminescence; percent increase over mock-subtracted basal signal; activation, % at 10 µM;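 active = activation above the mean of all tested compounds plus 3 SD, cut at about 49% in these data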;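 also: 0% = DMSO-treated RORA cells and 100% = added signal equal to DMSO minus mock-transfected cells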
ROCK2 inh: inhibitors of human Rho kinase 2 | O75116 | purified ROCK2, Kinase-Glo ATP depletion luminescence | inhibition, % at 6 µM | 60,000 compounds, 0.35% hits | AID 604;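 active = inhibition above the screen-wide mean inhibition plus 3 SD, cut at about 18% in these data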;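 also: plate controls were DMSO wells for no effect and Y-27632 control wells after no-enzyme background subtraction for full effect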
Active calls of the source: *; i = inactive; x = not tested or not shown. This is a sample that favours compounds with a hit; in the whole collection about 3.4% have one here.

SMILES | JNK3 inh | MMP-13 inhibitor | PKA inh | SF-1 act | RORa activator | ROCK2 inh
Cc1c(C(=O)NCC(C)C)sc2nc(-c3ccc(F)cc3)cn12 | -1.5 | 0.2 | 5.1 | 37.0 | 70.9* | 5.1
CCCCOC(=O)Nc1ccc(N2CCCCC2)cc1 | x | -1.7 | 1.9 | 64.5* | 94.6* | x
O=C(OCc1nc2ccccc2s1)c1cccc(S(=O)(=O)N2CCOCC2)c1 | 1.4 | 0.3 | 7.4 | 27.7 | 45.4 | 4.8
O=C(COc1ccc(F)cc1Br)N1CCc2ccccc21 | 6.9 | -5.0 | 7.4 | 51.2* | 29.8 | 3.2
Cc1cc(N2CCN(C3CCCC3)CC2)n2ncc(-c3ccccc3)c2n1 | 1.1 | -5.8 | 1.9 | 9.6 | -4.7 | 2.1
CCOC(=O)Cc1csc2nc3sc(C)c(C)c3c(=O)n12 | 3.4 | -8.4 | -0.6 | -12.0 | -13.7 | 2.3
Cn1c(C(=O)NCCc2c[nH]c3ccccc23)cc2sccc21 | -1.2 | 3.4 | 3.7 | 78.8* | 73.9* | 3.9
Cc1nn(-c2ccccc2)c2sc(C(=O)N3CCCCC3)cc12 | 13.0 | 3.7 | -5.5 | 44.4 | 15.5 | -3.8
COc1ccc(NC(=O)c2cnc3ccccn3c2=O)cc1OC | 1.5 | 0.1 | 1.0 | 18.1 | 52.8* | 3.9
O=C(Nc1nnc(CC(=O)N2CCCC2)s1)c1cnccn1 | x | 2.1 | 6.3 | -8.6 | 13.2 | x
Nc1ccccc1SCc1cn2ccccc2n1 | 3.2 | -3.5 | 8.1 | 29.6 | 49.3* | 2.3
Cc1ccc(-c2nc3ccccc3[nH]2)s1 | 0.4 | -141.3 | -16.8 | 38.7 | 50.2* | -28.5
C[C@H](NC(=O)Nc1ccc2c(c1)OCCO2)C(=O)O | -4.2 | -8.8 | 6.6 | 2.4 | -6.9 | 1.4
Cc1nn(-c2ccccc2)c(C)c1C(=O)OCC(=O)Nc1ccc2c(c1)OCO2 | x | 0.1 | -6.7 | -7.0 | -4.6 | x
COC(=O)c1cc(OC)c(OC)cc1NC(=O)CSc1nnnn1Cc1ccccc1 | 6.1 | 0.9 | 9.5 | 16.6 | 6.8 | 5.0
O=C(CSc1nnc(-c2cccs2)o1)N1CCOCC1 | 0.6 | -5.3 | 5.3 | 4.6 | 1.4 | 2.1
O=C1c2oc3ccccc3c(=O)c2C(c2ccc(Br)cc2)N1c1ncccn1 (stereo not drawn) | 1.2 | 0.6 | 5.4 | 7.3 | -4.3 | 5.7
O=C1CSC(c2cccs2)N1c1ccccc1 (stereo not drawn) | 2.9 | 1.5 | -2.7 | -11.8 | -12.4 | 2.6
c1c2c(cc3sc(N4CCOCC4)nc13)OCO2 | -5.4 | 3.5 | -0.4 | 58.0* | 33.5 | -10.5
O=C(c1ccccc1)c1c[nH]c2cc3c(cc2c1=O)OCO3 | x | 0.6 | 3.5 | -7.2 | -3.8 | x
COc1ccc(-c2nnc(SCC(=O)N3CCOCC3)o2)cc1 | 4.2 | -6.7 | 12.1 | 37.8 | 73.0* | 4.7
O=C(CSc1nnc(-c2ccc(O)cc2)o1)N1CCOCC1 | 2.9 | 5.0 | 2.5 | 29.1 | 45.2 | 6.3
Cc1ccc2cc(CCNC(=O)c3ccco3)c(=O)[nH]c2c1 | 1.0 | -4.5 | -3.5 | 64.4* | 76.9* | 3.3
Cc1cccc(Nc2ncc3c(n2)CC(c2ccco2)CC3=O)c1 (stereo not drawn) | 3.0 | 6.5 | 4.7 | -7.0 | -15.1 | 7.1
O=C(COc1ccc(F)cc1)Nc1nccs1 | 4.4 | -3.3 | -7.0 | 42.1 | 101.9* | -5.3
SMILES | JNK3 inh | MMP-13 inhibitor | PKA inh | SF-1 act | RORa activator | ROCK2 inh
Cc1csc(SCCN2C(=O)c3ccccc3C2=O)n1 | 5.9 | -406.5 | 6.8 | 64.8* | 73.0* | 0.8
CCOc1ccc2nc(SCC(=O)N3CCCCCC3)c(C#N)cc2c1 | -3.0 | -6.3 | 0.9 | -21.9 | -3.2 | 5.4
O=C(CSc1nnc(-c2cccs2)o1)N1CCCCC1 | -0.3 | 0.5 | 1.6 | 63.4* | 45.3 | 4.3
c1ccc(N2CCN(c3ccccc3)C2c2cccs2)cc1 | 1.7 | 2.4 | -2.0 | 23.5 | 58.4* | -1.0
COc1ccc(C2C3=C(CC(C)(C)CC3=O)Nc3c2c(=O)[nH]c2nc(C)nn32)cc1 (stereo not drawn) | 1.5 | -7.8 | 6.8 | 8.3 | -17.7 | 6.3
Cc1nnc2c3cnn(-c4ccc(Cl)cc4)c3ncn12 | x | -7.7 | 4.9 | 25.3 | 65.3* | x
CC(=O)Nc1ccc(Nc2ncnc3c2cnn3-c2cccc(C)c2)cc1 | 9.8 | -14.8 | 8.9 | 24.3 | 65.7* | 6.1
CCOC(=O)N1CCC(NC(=O)Cc2ccc(-n3c(=O)[nH]c4ccccc4c3=O)cc2)CC1 | -2.2 | -0.3 | -1.8 | -5.2 | -7.2 | -2.0
COc1ccccc1NC(=O)CSc1nnc(-c2ccc(C)cc2)o1 | -6.2 | -5.4 | -0.5 | 56.6* | 40.8 | 2.1
COc1ccc(OC)c(NC(=O)[C@H]2CC=CC[C@H]2C(=O)O)c1 | -8.8 | 0.8 | 2.6 | 4.4 | 11.7 | 1.3
Cc1nc(CCNC(=O)COc2ccccc2)cs1 | 2.9 | -1.4 | 7.5 | -12.1 | -25.9 | 3.7
CCOC(=O)c1sc2nc(N3CCOCC3)c3c(c2c1N)CCCC3 | -4.6 | -126.4 | 4.6 | -6.8 | -5.2 | 4.3
c1ccc(Cc2nnc3sc(-c4ccc5c(c4)OCCO5)nn23)cc1 | -6.9 | -7.2 | 8.8 | 55.0* | 38.0 | 2.3
O=C(CSc1ncccn1)NCc1ccccc1Cl | 3.5 | -3.0 | 4.9 | 68.3* | 31.1 | 5.8
NC(=O)c1sc2nc(N3CCCCC3)c3c(c2c1N)CCCC3 | 6.1 | -269.8 | 26.9* | 6.3 | 2.0 | 42.4*
COC(=O)c1cccc(NC(=O)Cn2cnc3c2c(=O)n(C)c(=O)n3C)c1 | -2.8 | 14.9* | 13.4 | 6.8 | -18.7 | 11.2
CCCCCCOc1ccc(OCC(O)CN2C(=O)NC(C)(C)C2=O)cc1 (stereo not drawn) | 2.5 | -0.4 | -8.9 | 35.9 | 62.0* | -3.2
O=C(Nc1ccc2c(c1)OCO2)c1cncc(Br)c1 | -1.2 | 2.9 | 8.0 | 53.1* | 14.4 | -3.3
CSCCNC(=O)c1ccc(C(C)(C)C)cc1 | -10.7 | -3.1 | 1.3 | 72.7* | 73.1* | -2.1
CC1CCN(S(=O)(=O)c2ccc(NC(=O)Cn3nnc(-c4ccccc4F)n3)cc2)CC1 | 9.4 | 7.0 | -5.9 | 10.8 | 52.7* | -5.5
Clc1ccccc1CSc1ncccn1 | -2.0 | 0.5 | 8.0 | 2.9 | 0.2 | 7.4
O=C(COC(=O)c1ccccn1)Nc1nccs1 | 7.5 | 1.4 | 6.7 | -16.8 | -8.9 | 7.2
COCc1nc(-c2ccc(-c3ccc(OC)cc3)nc2OC)no1 | -0.3 | -269.6 | 2.1 | 12.3 | 49.3* | -3.0
O=C(NCc1ccccc1)NS(=O)(=O)c1ccccc1Cl | 4.2 | -3.1 | 8.9 | 17.7 | 27.9 | 5.0
Cc1nnc(SC(C)C(=O)Nc2ccc3c(c2)OCCO3)s1 (stereo not drawn) | 2.1 | 2.7 | 2.0 | 7.5 | 21.1 | 2.5

Bioassay records as filed in PubChem BioAssay.
